Assay outcomes from PubChem BioAssay.
A selection: hits, their analogues and other compounds. The true share with any hit is near 1.6%.
FID counter – displaces DNA intercalator in HCV helicase counter-screen; inhibition, % at 7.9 µM; 290,000 tested, 0.17% active; DNA fluorescent intercalator displacement, fluorescence; in the data active means inhibition above about 37%;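 further: 0% = vehicle and 100% = reference compound; higher means more ethidium bromide displaced from hairpin DNA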
Apaf1 inhib – human Apaf-1 inhibition; 330,000 tested, 0.71% active; inhibition, % at 20 µM; O14727; AID 489030; reconstituted apoptosome caspase-3 activity, DEVD-Rh110 fluorescence; active means inhibition of at least 40% at 20 µM;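 further: plate controls were DMSO wells for no effect and DEVD-CHO caspase inhibitor wells for full effect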
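System – cell-free apoptosome with Apaf-1, procaspase-3 and caspase-9 · Buffer or medium – pH 7.5 Hepes buffer with CHAPS, BSA, DTT · Also added – cytochrome c with DEVD-Rh110 · Times – 30 min compound preincubation, 50 min activation, room temperature · Technique – Rh110 fluorescence intensity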
RAD52 anneal inh – inhibitors of human RAD52 DNA annealing; 360,000 tested, 0.46% active; recombinant RAD52 DNA annealing, FRET fluorescence; inhibition, % at 18.7 µM;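 active means every replicate showing at least 50% inhibition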
Target sequence (P43351 whole entry, looked up): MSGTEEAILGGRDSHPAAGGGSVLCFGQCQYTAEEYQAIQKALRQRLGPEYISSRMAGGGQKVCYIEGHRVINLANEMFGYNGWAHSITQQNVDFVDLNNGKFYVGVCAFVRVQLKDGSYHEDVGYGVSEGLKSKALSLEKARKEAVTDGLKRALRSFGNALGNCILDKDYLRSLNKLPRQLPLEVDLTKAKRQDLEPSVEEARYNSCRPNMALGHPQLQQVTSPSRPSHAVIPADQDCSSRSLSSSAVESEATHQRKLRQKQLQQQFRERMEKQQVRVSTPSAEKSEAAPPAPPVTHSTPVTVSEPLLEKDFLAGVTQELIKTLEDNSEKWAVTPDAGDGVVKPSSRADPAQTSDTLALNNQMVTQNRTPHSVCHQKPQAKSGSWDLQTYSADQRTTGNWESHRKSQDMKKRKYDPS
Neddylation inh – blocks human cullin neddylation. P61081+Q13564. TR-FRET cullin neddylation, biochemical. calls only at 25 µM. 360,000 tested, 0.58% active. AID 651699; in the data active means inhibition above about 36%
RAD54 inh – RAD54 (human) branch migration inhibition | inhibition, % at 10.4 µM | AID 602329 | RAD54 Holliday junction branch migration, FAM/BHQ fluorescence | 360,000 tested, 0.14% active | Q92698;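 active means mean normalized replicate activity at least 40 and at least half of replicates scoring 40 or more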;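 further: 0% = median of neutral control wells and 100% = median of positive control wells; inhibitors cause a drop in the FAM fluorescence signal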
UBC13 polyUb – blocks human UBC13 polyubiquitin chain formation. P61088. TR-FRET. inhibition, % at 20 µM. 330,000 tested, 0.47% active; in the data active means inhibition above about 45%, passing the limit was not always enough
Casp3 counter – inhibits human caspase-3 in UBC13 counter-screen; inhibition, % at 20 µM; 1,400 tested, 4% active; Recombinant caspase-3, Caspase-Glo 3/7 luminescence, 60 min; shares compounds with UBC13 polyUb;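 active means mean inhibition across replicates above about 26%, limit read from the data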;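 further: plate controls were DMSO with caspase-3 for no effect and DMSO wells lacking enzyme for full effect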
UBC13 confirm – human UBC13 polyubiquitin inhibition, confirmed. 1,400 tested, 68% active. UBC13 polyubiquitination, TR-FRET, biochemical. shares compounds with UBC13 polyUb. AID 488859. inhibition, % at 10 µM; in the data active means inhibition above about 45%
The depositor's hits bear a star; i = inactive; . = no result shown.

SMILES | FID counter | Apaf1 inhib | RAD52 anneal inh | Neddylation inh | RAD54 inh | UBC13 polyUb | Casp3 counter | UBC13 confirm
CCc1ccc(Nc2n[n+](-c3ccccc3)c(-c3cc(OC)c(OC)cc3Br)s2)cc1 | -30 | 11 | -14 | i | 5 | 52* | -5 | 12
C#CCOCCOCCOCCNc1nc(N2CCN(C(=O)[C@H]([C@@H](C)CC)n3cc(CCCN=C(N)N)nn3)CC2)nc(N2CCN(C(=O)[C@H]([C@@H](C)CC)n3cc(CCC(=O)O)nn3)CC2)n1 | . | . | 7 | i | -9 | . | . | .
COc1ccc(CNC(=S)Nc2ccc3nc(N4CCN(C)CC4)cc(C)c3c2)cc1 | 22 | -6 | 47 | i | 41 | 1 | . | .
CCCC(=O)Nc1ccc2c(c1)C(=O)N(C)[C@H]1CC[C@@H](CC(=O)NCCc3ccncc3)O[C@H]1CO2 | . | . | 0 | . | 1 | . | . | .
O=C1c2cccc3cccc(c23)C(=O)N1CC1CCN(CC(O)COc2ccc3ccccc3c2)CC1 (stereo not given) | . | 36 | 18 | i | 30 | 79* | -1 | 85*
O=C(OCc1cc(=O)n2ccsc2n1)c1ccccc1O | . | 1 | -8 | i | -6 | -2 | . | .
CC1CN(S(=O)(=O)c2cccc(C(=O)N(Cc3nnc(-c4ccccc4Cl)o3)C3CC3)c2)CC(C)O1 (stereo not given) | . | 29 | 13 | i | -3 | 51* | -2 | 86*
COc1ccc(C2=Nn3c(nnc3-c3ccccc3F)SC2)cc1OC1CCOC1 (stereo not given) | . | 20 | -20 | i | -1 | 46* | -1 | 31
COc1ccc(C)cc1Nc1n[n+](-c2ccccc2)c(-c2ccc(OC)c(OC)c2OC)s1 | -16 | 18 | -2 | i | 13 | 48* | -4 | 30
CCc1ccc(O)c(CNCCNCc2cc(CC)ccc2O)c1 | . | 30 | -52 | i | 8 | 64* | 1 | 32
COc1ccc(C[C@H]2CN3C(=NC[C@H]3Cc3ccccc3)N2CCNC(=O)CCC2CCCCC2)cc1 | 9 | 31 | 43 | i | 23 | 66* | 0 | 62*
O=C(O)c1cc(/C=C/c2ccc(N3CCOCC3)cc2)nc2ccccc12 | -11 | 0 | -28 | i | . | -15 | . | .
COc1ccc(-c2cc(NC=O)c3ncc(-c4cccc(OC)c4)n3c2)cc1 | . | . | -37 | i | 0 | . | . | .
N#Cc1ccc(OCC(=O)NNC(=S)NC(=O)C2CC2)cc1 | . | -3 | -12 | i | . | 106* | -1 | 102*
NC(=O)CCn1c(C(=O)c2cc(Cl)c(N)c(Cl)c2)c2ccccc2[n+]1[O-] | -14 | 5 | -31 | i | -7 | 62* | 0 | 65*
COc1ccc2[nH]c3c(=O)n(CCN4CCOCC4)cnc3c2c1 | -2 | -20 | -5 | . | 1 | 21 | . | .
COc1ccc(CN2CCN(c3ccc(F)cc3)CC2)c(OC)c1OC | 2 | -6 | . | i | . | -8 | . | .
O=S(=O)(NC1CCCCC1)c1ccc(Cl)nc1 | 0 | -6 | . | i | -7 | 50* | -5 | 10
CCOC(=O)c1ccc(NC(=O)/C=C/c2cccs2)cc1 | -13 | 4 | -9 | i | . | -3 | . | .
C#CCOCCOCCOCCNc1nc(N2CCN(C(=O)CCCCCCCCCCNC(=O)[C@H](CCCCN)n3cc(CCCC(=O)O)nn3)CC2)nc(N2CCN(C(=O)CCCCCCCCCCNC(=O)[C@H](CCCCN)n3cc(CCCC(=O)O)nn3)CC2)n1 | . | 18 | . | i | -37 | 45* | 0 | 35
C#CCOCCOCCOCCNc1nc(N2CCOCC2)nc(N2CCN(C(=O)CCCCCCCCCCNC(=O)[C@H](CO)n3cc(CCCCCN)nn3)CC2)n1 | . | 44* | -11 | i | 8 | 62* | -2 | 38
O=C(Cc1ccccc1)N[C@H]1C=C[C@@H](CC(=O)N2CCOCC2)O[C@H]1CO | . | . | 9 | . | 2 | . | . | .
C[C@H](CO)N1C[C@H](C)[C@@H](CN(C)Cc2ccc3c(c2)OCO3)Oc2ccc(NS(=O)(=O)c3ccccc3)cc2CC1=O | . | . | 22 | . | -6 | . | . | .
C#CCOCCOCCOCCNc1nc(N2CCN(C(=O)CCCCCCCCCCNC(=O)[C@@H](CCSC)n3cc(CCO)nn3)CC2)nc(N2CCN(C(=O)CCCCCCCCCCNC(=O)[C@H]([C@@H](C)CC)n3cc(CCCCN=C(N)N)nn3)CC2)n1 | . | 64* | . | i | -4 | 125* | -3 | 124*
O=C(CCC(=O)N1CCOc2ccc(Cl)cc21)NCCCN1CCC(Cc2ccccc2)CC1 | 18 | 36 | 13 | i | 19 | 92* | -4 | 92*
COCC(=O)Nc1ccc2c(c1)C(=O)N(C)[C@H]1CC[C@H](CC(=O)Nc3ccc(F)cc3)O[C@@H]1CO2 | . | . | 3 | . | -5 | . | . | .
